Bioassay records: PubChem, several laboratories
ASAP1 inh: blocks human ASAP1-stimulated Arf1 GTP hydrolysis; inhibition, % at 16.5 µM; AID 624377; Q9ULH1; 360,000 tested, 0.19% active; GDP FP detection; in the data active = inhibition above about 25%;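 note: 0% = vehicle with enzyme and substrate and 100% = no enzyme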
Target sequence (Q9ULH1 325-724 limits assumed): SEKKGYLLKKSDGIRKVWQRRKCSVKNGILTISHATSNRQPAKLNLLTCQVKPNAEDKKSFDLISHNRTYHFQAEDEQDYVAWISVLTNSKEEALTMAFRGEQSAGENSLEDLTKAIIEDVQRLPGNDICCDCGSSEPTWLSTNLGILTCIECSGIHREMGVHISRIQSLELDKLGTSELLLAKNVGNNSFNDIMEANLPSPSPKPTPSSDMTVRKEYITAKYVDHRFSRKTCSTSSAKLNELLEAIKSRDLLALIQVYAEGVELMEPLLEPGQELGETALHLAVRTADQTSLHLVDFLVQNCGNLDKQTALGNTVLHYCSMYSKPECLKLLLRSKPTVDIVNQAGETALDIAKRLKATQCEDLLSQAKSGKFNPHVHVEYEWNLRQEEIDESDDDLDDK
rCAG binder: r(CAG) repeat RNA binding | TO-PRO-1 dye displacement fluorescence | inhibition, % at 3 µM | 370,000 tested, 1.3% active;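 active = inhibition above the plate cutoff, the mean of all test compounds on that plate plus 3 SD, cut at about 35% in these data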;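 note: 0% = DMSO alone and 100% = 100 µM mitoxantrone as full dye displacement; higher means more dye released from RNA so lower well fluorescence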
ARFGAP1 inh: rat ARFGAP1 inhibition | Q62848 | Arfgap1-stimulated ARF1 GTP hydrolysis, GDP FP detection | inhibition, % at 16.5 µM | 360,000 tested, 0.26% active | AID 651572;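 active = inhibition above a per-plate limit, mean inhibition of low control wells plus 3 SD, cut at about 25% in these data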;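 note: 0% = DMSO wells with enzyme and 100% = wells lacking Arfgap1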
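Material – truncated rat Arfgap1 GAP domain · Buffer or medium – HEPES-based buffer, pH 7.5 · Reagent – human ARF1(Δ1-17)-GTP substrate · Dosing – 16.5 µM single point, 1.26% DMSO · Schedule – GTP hydrolysis reaction 2 h at 25 °C · Technique – GDP detection by fluorescence polarization · Benchmarks – No-Arfgap1 wells (100%) versus DMSO full-reaction wells (0%) · Repeats – single replicate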
NadD block: inhibitors of Staphylococcus aureus NadD. purified NadD enzyme, colorimetric absorbance read-out. inhibition, % at 20 µM. 360,000 tested, 0.78% active. AID 602399; in the data active = inhibition above about 26%
rCAG binder conf: r(CAG) RNA repeat binding, confirmation | 4,300 tested, 70% active | shares compounds with rCAG binder | inhibition, % at 3 µM | TO-PRO-1 dye displacement fluorescence;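 active = inhibition above a per-plate cutoff, the mean inhibition of sample wells plus 3 SD, cut at about 35% in these data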;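 note: loss of TO-PRO-1 fluorescence as compound displaces dye from 1x1 AA loop RNA; 0% = DMSO only wells and 100% = 100 µM mitoxantrone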
DNA CAG counter: counter-screen for rCAG RNA binders: DNA CAG dye complex inhibitors | inhibition, % at 3 µM | AID 652068 | shares compounds with rCAG binder | 4,300 tested, 94% active | d(CAG) DNA oligo TO-PRO-1 dye displacement, fluorescence;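 active = inhibition above its plate's cutoff, the mean test-well inhibition plus 3 SD, cut at about 4.8% in these data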;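 note: 0% = DNA dye mix with DMSO and 100% = 100 µM mitoxantrone; hits displace the dye from DNA and so lower well fluorescence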
dCAG dye DR: counter-screen for rCAG binders: inhibitors of DNA CAG TO-PRO-1 complex. AID 686960. IC50, µM. shares compounds with rCAG binder. 250 tested, 20% active. DNA CAG/GTC duplex TO-PRO-1 dye displacement fluorescence; in the data active = IC50 below about 10 µM
Numbers without * were called inactive; i = inactive; . = no result shown. Shown are actives, neighbours in structure and some others; about 2.2% of the full set was active somewhere.

SMILES	ASAP1 inh	rCAG binder	ARFGAP1 inh	NadD block	rCAG binder conf	DNA CAG counter	others
O=C(NC(NC(=S)Nc1c(Cl)cccc1Cl)C(Cl)(Cl)Cl)c1cccc([N+](=O)[O-])c1 (stereo not drawn)	12.4	46.7*	6.1	1.6	36.0*	15.7*
Nc1[nH]n(-c2ccccc2)c(=O)c1N=Nc1ccccc1[N+](=O)[O-]	1.1	11.1	-10.4	2.1	.	.
CC(C)N=c1scc(-c2cccs2)n1/N=C/c1ccc(O)c(O)c1O	12.5	46.2*	2.2	30.9*	55.9*	30.6*
CC1CN(S(=O)(=O)c2ccc(C(=O)Nc3nccs3)cc2)CC(C)O1 (stereo not drawn)	-1.1	-1.1	9.4	-3.6	.	.
Cc1ccc(-c2csc(NC(=O)c3ccc(Br)cc3)c2C(=O)O)cc1	8.5	17.8	-1.7	7.9	.	.
CC(=O)c1cc(-c2ccccc2)n(CC(=O)NCc2ccc(Cl)cc2)c1C	.	8.4	.	.	.	.
C/C(=N/NC(=O)CSc1nnc(-c2ccccc2)n1-c1ccc(Cl)cc1)c1cccc(O)c1	.	2.7	.	.	.	.
O=C(O)c1ccc(COc2ccccc2Cl)cc1	-3.5	3.2	7.9	-2.6	.	.
Cc1cccc(C)c1OCC(=O)N(Cc1cccs1)C1CCS(=O)(=O)C1 (stereo not drawn)	8.0	-5.7	0.6	4.3	.	.
CC(C)c1ccc(/C=C/c2[nH]c(=O)[nH]c(=O)c2[N+](=O)[O-])cc1	4.2	40.2*	1.1	-2.8	23.7	3.7
O=C(CCCN1C(=O)/C(=C\c2ccccc2)SC1=S)Nc1ccc(O)cc1C(=O)O	-3.4	80.4*	-12.3	-6.1	67.9*	32.3*
O=C(O)c1cc(-c2cccc(Cl)c2)nc2nc(N3CCCCC3)sc12	3.9	45.9*	-0.7	7.2	46.9*	11.9*	dCAG dye DR=i
O=C(Nc1cc([N+](=O)[O-])ccc1O)c1ccc2c(c1)C(=O)N(Cc1ccco1)C2=O	-13.7	83.2*	-1.0	5.2	63.9*	24.9*
CCCc1cc(=O)n2[nH]c(C)c(-c3ccccc3)c2n1	-9.9	1.4	1.9	-3.1	.	.
O=C(CN1C(=O)c2cccc3cccc1c23)Nc1ccc(S(=O)(=O)Nc2nccs2)cc1	-2.3	66.9*	-7.1	.	47.4*	17.2*
COCCN(CCOC)Cc1c(O)ccc2c1O/C(=C\c1ccc(C)o1)C2=O	9.7	36.0*	2.8	1.2	-0.4	-1.4
O=C(Nc1ccc(Cl)c(Cl)c1)C1CCN(c2nnc(-n3cccc3)s2)CC1	.	5.5	.	.	.	.
Cc1ccccc1Cn1cc(CN2[C@@H](CC(C)C)COc3cccc(F)c3S2(=O)=O)nn1	.	0.9	.	.	.	.
O=C(c1cc(C2CC2)on1)N(C1CCCCC1)C1CCOCC1	.	-0.2	.	.	.	.
COc1ccc(NC(=O)c2cc(-c3cc(Cl)ccc3C)n[nH]2)cc1OC	16.0	6.0	15.2	-3.7	.	.
CSc1nc(NCCOCCO)c2sc3nc(-c4ccco4)c4c(c3c2n1)CCC4	6.6	51.8*	-10.0	22.0	38.3*	17.7*	dCAG dye DR=i
CCOc1ccc([C@@H]2CC=C(C(=O)O)[C@H](c3cccc(Cl)c3)N2S(=O)(=O)c2ccc(C)cc2)cc1	-1.1	69.3*	0.2	1.1	70.5*	33.2*	dCAG dye DR=i
C=CCNC(=O)c1onc(CSc2cccc3ccccc23)c1C(=O)O	2.9	40.4*	-2.0	-6.0	29.1	5.2*
CC1CCN(c2ccc(C(=O)O)cc2NS(=O)(=O)c2ccccc2)CC1	.	17.1	.	.	.	.
CCOC(=O)CN1C(=O)[C@]2(OCCC=C[C@H]2C)c2c(Br)cccc21	-4.0	0.2	-4.1	.	.	.
COc1ccc([C@@H]2CC=C(C(=O)O)[C@H](c3cccc(Cl)c3)N2S(=O)(=O)c2ccc(C)cc2)cc1OC	0.9	38.9*	13.1	0.2	28.8	7.0*
COc1ccc(CN(C)S(=O)(=O)c2nnc(NC(=O)c3cccc(F)c3)s2)cc1OC	-1.1	56.6*	0.2	2.0	60.1*	23.6*
CC(=O)Nc1cccc(-c2cn3ccccc3n2)c1	13.3	-1.1	-7.1	-2.3	.	.
